PTEN del growth: suppresses growth of cells with PTEN deletion; HCT116 PTEN-null viability, CellTiter-Glo, 60 h; stronger effect = lower value; viability, % at 10 µM; hit rate 1.2% among 140,000; AID 827;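 active means viability at or below a set limit, 4 SD under the median of all tested compounds, cut at about 3.7% in these data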;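 further: PTEN knockout HCT116 line with beta catenin targeted HCT116 as companion control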
HUVEC inhibit: blocks proliferation of human endothelial cells. HUVEC proliferation, CellTiter-Glo luminescence, 72 h; stronger effect = lower value. viability, % at 10 µM (by protocol). hit rate 1.1% among 86,000. AID 648;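 active means viability at or below 30%; inactive means viability above 30%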
bCat KO growth: beta-catenin-lacking colon tumor cell growth suppression | HCT116 beta-catenin knockout viability, CellTiter-Glo, 60 h; stronger effect = lower value | viability, % at 10 µM | hit rate 1.5% among 140,000 | AID 818;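 active means viability at or under a set limit, the compound median less 4 SD, cut at about 6% in these data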
H69AR inhibit: blocks growth of human H69AR lung tumor cells; H69AR lung tumor viability, ATP luminescence, 72 h; stronger effect = lower value; viability, % at 10 µM; hit rate 6% among 85,000;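 active means viability at or below 40%; inactive means viability above 40%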;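 further: multidrug resistant small cell line overexpressing MRP-1 efflux transporter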
Cav32 inh: inhibitors of human Cav3.2 T-type calcium channel; O95180; Cav3.2-expressing cells, Fluo-4 calcium fluorescence FDSS; stronger effect = lower value; B-score at 10 µM; hit rate 4% among 100,000; AID 449739;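 active means single-dose well whose peak fluorescence ratio is a statistical outlier from its plate by either plate-standardised score or position-corrected B-score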
Fibroblast inh: blocks proliferation of human lung fibroblasts. LL 47 human lung fibroblast viability, ATP luminescence; stronger effect = lower value. hit rate 1.1% among 85,000. AID 719. viability, % at 10 µM;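 active means viability at or below 50% in the single dose screen; inactive means viability above 50%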;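 further: compound exposure lasted 72 h before the ATP readout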
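test system = LL 47 human lung fibroblasts | amount = 1,150 fibroblasts seeded per well | medium = 15% FBS in IMEM | times = overnight cell rest, 72 h compound treatment at 37 °C | measured by = CellTiter-Glo luminescence measuring cellular ATP | read-out = viability percentage against median untreated-cell control | benchmarks = cell-only wells, no compound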
Hits are given with their value; - = inactive; . = not tested or not shown. The list is not random: actives were taken first. Their share in the collection is about 7.1%.

SMILES	PTEN del growth	HUVEC inhibit	bCat KO growth	H69AR inhibit	Cav32 inh	Fibroblast inh
O=C(CS(=O)(=O)Cc1ccccc1)Nc1nc2ccccc2s1	-	-	-	-	-	.
CCN(CC)C(=O)CSc1nc2ccccc2c(=O)n1CCC(=O)NCc1ccc(F)cc1	-	-	-	-	-	-
Cc1ccc(NC(=O)NCc2ccc3c(c2)OCO3)cc1	-	-	-	-	-	-
O=C(NCC(c1cccs1)N1CCOCC1)c1ccccc1NS(=O)(=O)c1ccc(Br)cc1 (stereo not drawn)	-	.	-	.	.	.
O=C(c1cc(-c2ccccn2)nc2c(Cl)cccc12)N1CCN(S(=O)(=O)c2ccccc2)CC1	-	.	-	.	.	.
COc1cc(OC)c(OC)cc1/C=N/NC(=S)NCC1CCCO1 (stereo not drawn)	-	.	-	.	-	.
O=C1Nc2ccccc2N(O)N1c1ccc(S(=O)(=O)N2CCOCC2)cc1	-	.	-	.	.	.
COC(=O)c1ccc(-c2ccco2)n1Cc1ccccc1Cl	-	-	-	-	-	-
O=C1c2oc3ccc(F)cc3c(=O)c2C(c2ccccc2)N1CC1CCCO1 (stereo not drawn)	-	-	-	-	-	-
Cc1ccc(NC(=O)CN(c2cc(C)cc(C)c2)S(=O)(=O)c2c(C)noc2C)nc1	-	-	-	-	-4.5	-
O=C(Nc1ccc(S(=O)(=O)N2CCc3ccccc3C2)cc1)C1CCCO1 (stereo not drawn)	-	-	-	-	-3.95	-
Cc1ccc(-n2nc(C(=O)N3CCN(C)CC3)c3c4ccccc4n(C)c3c2=O)cc1	.	-	.	-	-	-
COc1ccccc1C(=O)N(NC(=O)Oc1ccccc1)C(C)(C)C	-	.	-	.	.	.
COC(=O)C1(Cc2ccc(O)cc2)OC(=O)C(O)=C1c1ccc(O)cc1 (stereo not drawn)	.	.	.	.	-	.
CCOC(=O)c1[nH]c(CSc2nnc(-c3ccc(OC)cc3)o2)c(C(=O)OCC)c1C	-	-	-	18	-	-
Cc1cccc(N2CCN(C(=O)c3cc(C)oc3C)CC2C)c1 (stereo not drawn)	-	.	-	.	.	.
CC(C)NS(=O)(=O)c1ccc(CCC(=O)Nc2ccc3c(c2)OCO3)cc1	-	-	-	-	-	-
CCSC1=NC2(CCCCC2)Nc2sc3c(c21)CCCC3	-	-	-	2.2	-	-
COc1ccc(C(=O)CCN2CCCCCC2)cc1	1.3	.	1.2	.	-	.
COC(=O)c1[nH]c2ccc(C)cc2c1NC(=O)NC1CCCCC1	-	-	5.2	-	-	-
Cc1nc(CS(=O)(=O)c2ccc(Cl)cc2)cc(Sc2ccccc2Cl)n1	-	.	-	.	-4.5	.
CC(=O)N(C(C)=O)c1ncc2c([nH]c3ccccc32)c1C#N	-	-	-	37.4	-	-
CCOc1ccc2cc(/C=C/C(=O)c3ccco3)c(Cl)nc2c1	-	-	-	2.4	.	-
CCC(C)Nc1nc(-c2cccc(OC)c2O)nc2ccccc12 (stereo not drawn)	2.1	-	2.5	4.9	-	-
O=C(Nc1cccc(Cl)c1)N(Cc1nc2ccccc2c(=O)[nH]1)Cc1cccs1	-	.	-	.	.	.
SMILES	PTEN del growth	HUVEC inhibit	bCat KO growth	H69AR inhibit	Cav32 inh	Fibroblast inh
Cc1ccc(/C=C2\CCC3=C2OC(N)=C(C#N)C3c2ccc(C)cc2)cc1 (stereo not drawn)	-	.	-	.	-6.52	.
CCCCC(=O)Nc1nc(C)c(C(C)=O)s1	-	-	-	-	-	-
COc1ccc(C2CC(c3cccs3)=NN2C(=O)CSC2=NN3CCCC(=O)N=C3S2)cc1 (stereo not drawn)	-	-	-	-	-	-
Cc1ccc(N=C2C(=S)N(c3ccc(C)cc3)C(=N)N2/N=C/c2ccc(Cl)cc2)cc1	-	-	-	2.7	-	-
Cc1cc(NCCN2CCOCC2)n2nc(C)c(-c3ccc(Cl)cc3)c2n1	-	-	-	12	-	-
CCC(=O)OCCNc1cc(Sc2nccn2C)c2nonc2c1[N+](=O)[O-]	1.7	.	1.6	.	.	.
CCc1c(C(=O)Nc2ccc(OC)cc2)[nH]c(C)c1C(C)=O	-	-	-	26	-	-
CCOC(=O)N1CCC(n2c(SCC(=O)NCCC3=CCCCC3)nc3ccccc3c2=O)CC1	-	-	-	26.3	-5.13	-
Cc1ccc(N(CC(=O)N/N=C/c2cccc(Br)c2)S(C)(=O)=O)cc1	-	.	-	.	.	.
O=C(COC(=O)[C@@H]1CC(O)CN1S(=O)(=O)c1ccccc1[N+](=O)[O-])Nc1ccc2ccccc2c1 (stereo partly drawn)	-	.	-	.	.	.
CCOC(=O)c1c(C)[nH]c(C)c1C(=O)CSc1nnc(-c2ccc(OC(F)F)cc2)o1	-	-	-	-	-	-
Cc1cc(NC(=O)c2c(F)cccc2Cl)n(-c2nc3ccccc3[nH]2)n1	-	-	-	28	-	-
Cc1cc(NCCCn2ccnc2)n2ncc(-c3ccccc3)c2n1	-	-	-	27	.	-
CCCc1cc(C(=O)Cc2ccc(F)cc2)c(O)cc1O	-	-	-	15.4	-	-
Cc1n[nH]c(C)c1S(=O)(=O)N1CCc2ccccc21	-	-	-	-	-	-
O=C(CC1(O)C(=O)N(Cc2cccc3ccccc23)c2ccccc21)c1cccnc1 (stereo not drawn)	-	-	-	19.7	-	-
CCc1ccc(S(=O)(=O)NCCc2csc(-c3ccccc3)n2)s1	-	-	-	-	-4.5	-
CCOC(=O)C1CCC(CNCc2ccc(Cl)cc2)CC1 (stereo not drawn)	-	.	-	.	.	.
Cc1ccc(C(=O)NN2C(=O)C3C4c5ccccc5C(c5ccccc54)C3C2=O)cc1 (stereo not drawn)	-	.	-	.	.	.
CCc1nc2ccccc2c(=O)n1CCCCn1c(CC)nc2ccccc2c1=O	.	-	.	-	.	-
C=CCOC(=O)/C(=C\c1cccc2ccccc12)NC(=O)c1ccccc1	-	.	-	.	-5.2	.
CCOc1ccccc1C1NC(=O)NC(C)=C1C(=O)OC1CCCC1C (stereo not drawn)	-	-	-	-	-5.3	-
CC1CCN(CC(=O)N2c3ccccc3CCc3ccccc32)CC1	0.8	.	0.8	.	-	.
COc1cc(/C=C/C(=O)NCCn2c(C)cc3ccccc32)cc(OC)c1OC	-	.	-	.	-	.
O=C(CSc1ccc2nnc(-c3ccc(Cl)cc3)n2n1)N1CCCc2ccccc21	2.2	.	2.4	.	.	.
Cc1cccc2cc(CN(Cc3ccc(F)cc3)C(=O)C(F)(F)F)c3nnnn3c12	-	-	-	-	-	-
O=C(NNc1ccccc1Br)C(O)(c1cccc(C(F)(F)F)c1)c1cccc(C(F)(F)F)c1	2.1	.	1.9	.	.	.

Screens: PubChem BioAssay, several laboratories
